What is called half-life is the time needed for the level to fall by half in the phase considered. What is called pKa is the negative logarithm of the acid dissociation constant. Low values mean a group that gives up its proton readily, high ones a group that holds its proton tightly.

The source of these data is ChEMBL document CHEMBL3627654, “Ring substitution influences oxidative cyclisation and reactive metabolite formation of nordihydroguaiaretic acid analogues” (Bioorg Med Chem, 2015).

Some results are limits rather than exact numbers.

Series [1] is described as follows: Stability of compound in 0.5M phosphate citric acid buffer assessed as autoxidative conversion at 0.1 mM at pH 7.4 at 37 degC for 90 mins by HPLC-UV analysis. The note with it: pH 7.4, 1.5 h, 100 µM. Type of series: physicochemical. The method in brief:
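Incubated 90 min at 37 °C. Dibenzocyclooctadiene formation monitored by HPLC, with products examined by MS and NMR. NDGA served as positive control.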

Series [2] can be described thus: Stability of compound in 0.5M phosphate citric acid buffer assessed as drug degradation at 0.5 mM at pH 7.4 at 37 degC for 48 hrs by HPLC-UV analysis. Type of series: physicochemical. To be noted: read-out: Drug degradation. The method in brief:
(§1)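 Aliquots over time quenched to pH 1.5 with HCl, quantified by HPLC against standard curves (peak area ratio to DMPA). k from slope of ln(C/Co) versus time, pseudo-first-order; half-life derived.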

Series [3] in a line: Half life of the compound in 0.5M phosphate citric acid buffer at 0.5 mM at pH 7.4 at 37 degC by HPLC-UV analysis. The format is ADME. In short, it runs like this: as §1
Series [4] is described as follows: Drug degradation in 0.5M phosphate citric acid buffer at 0.5 mM at pH 7.4 at 37 degC by HPLC-UV analysis. Type of series: physicochemical. To be noted: pH 7.4, 500 µM. In short, it runs like this: as §1
Series [5] can be described thus: Drug degradation in phosphate citric acid buffer at pH 7.4 at 37 degC at 0.5 mM by HPLC-UV analysis. Type of series: physicochemical. To be noted: pH 7.4, 500 µM. In short, it runs like this: as §1
Series [6] can be described thus: Drug degradation in phosphate citric acid buffer at pH 7.4 at 37 degC by HPLC-UV analysis relative to cNDGA. Type of series: physicochemical. In short, it runs like this: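 Cyclised dibenzocyclooctadiene derivative (0.5 mM) with DMPA internal standard incubated in phosphate–citric acid buffer (0.5 M, pH 7.4) at 37 °C; aliquots acidified to pH 1.5 and parent loss followed by HPLC. First-order rate constant from ln(C/Co) versus time, expressed relative to cNDGA.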

The nature of series [7]: Stability of compound assessed as formation of cNDGA in phosphate citric acid buffer at pH 7.4 at 37 degC by HPLC-UV analysis. Type of series: physicochemical. The method in brief:
(§2)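 Formation rate of the dibenzocyclooctadiene inferred from loss of the parent substrate (0.5 mM, DMPA internal standard) in phosphate–citric acid buffer (0.5 M, pH 7.4) at 37 °C. Aliquots acidified to pH 1.5 with HCl and analysed by HPLC; first-order k from ln(C/Co) versus time, relative rate versus NDGA.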

A short description of series [8]: Stability of compound assessed as level of starting material at 37 degC for 6 hrs in presence of 20 fold excess of glutathione. Type of series: physicochemical. To be noted: read-out: Stability. The method in brief:
(§3)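 Substrate and DMPA internal standard, 0.5 mM each, incubated in phosphate–citrate buffer (0.5 M, pH 7.4) at 37 °C for 6 h with or without 20-fold excess glutathione. Samples acidified to pH 1.5 and analysed directly by HPLC and ESI-MS. Relative percentage of starting material, cyclised product and adduct reported.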

A short description of series [9]: Dissociation constant, pKa of compound. The format is physicochemical.
The nature of series [10]: Stability of compound assessed as level of starting material at 37 degC for 6 hrs in absence of glutathione. Type of series: physicochemical. To be noted: read-out: Stability. In short, it runs like this:
as §3

Series [11] can be described thus: Stability of compound assessed as formation of 5,6,7,8-Tetrahydro-dibenzo[a,c]cyclooctene-2,3,10,11-tetraol in phosphate citric acid buffer at pH 7.4 at 37 degC by HPLC-UV analysis relative to NDGA. Type of series: physicochemical. In short, it runs like this: as §2
A short description of series [12]: Stability of compound assessed as formation of 5,6,7,8-Tetrahydro-dibenzo[a,c]cyclooctene-2,3,10,11-tetraol in phosphate citric acid buffer at pH 7.4 at 37 degC by HPLC-UV analysis. Type of series: physicochemical. The method in brief: as §2

Turning to `CC(Cc1cccc(O)c1)C(C)Cc1cccc(O)c1` (centres undefined), the Drug metabolism entry in series [1] is recorded as “metabolite_detected”. Besides, the degraded at 48 h, 500 µM in [2] was less than 5%.

Turning to `COc1ccc(CC(C)C(C)Cc2ccc(OC)c(O)c2)cc1O` (centres undefined), the Drug metabolism entry in [1] was “metabolite_detected”. This compound had a half-life at 500 µM in series [3] of 4.68 h. Moreover, in series [4], the K came out at 4.11 ×10⁻⁵ /s.

`CC(Cc1ccccc1)C(C)Cc1ccc(O)c(O)c1` (centres undefined): the Drug metabolism entry in series [1] is “metabolite_detected”. In series [3], this compound had a half-life at 500 µM of 4.22 h. This compound registered a K in series [4] of 4.56 ×10⁻⁵ /s.

`COc1cc(CC(C)C(C)Cc2ccc(O)c(OC)c2)ccc1O` (centres undefined) [DIHYDROGUAIARETIC ACID]: the Drug metabolism result in [1] was “metabolite_detected”. Besides, in series [3], the half-life at 500 µM is 6.7 h. Moreover, in series [4], the K is 2.87 ×10⁻⁵ /s.

Turning to `Oc1cc2c(cc1O)-c1cc(O)c(O)cc1CCCC2`, the K in series [5] was 1.75 ×10⁻⁵ /s. Moreover, in [6], the Ratio is 3.7.

Regarding `CC(Cc1ccc(O)c(O)c1)C(C)Cc1ccc(O)c(O)c1` (centres undefined) [NORDIHYDROGUAIARETIC ACID], in [1], the Drug metabolism result is on record as “metabolite_detected”. Besides, the K is listed as 2.78 ×10⁻⁵ /s in series [7] and 4.88 ×10⁻⁵ /s in series [4]. Also, the half-life at 500 µM in [3] was 3.94 h. Further, the remaining at 6 h in series [8] was 87.1%; in series [10] it was 66.9%. Further, in [9], the pKa was found to be 9.3.

In the case of `COc1ccc(CC(C)C(C)Cc2ccc(O)c(O)c2)cc1OC` (centres undefined), the Drug metabolism result in [1] is listed as “metabolite_detected”. Moreover, the half-life at 500 µM in series [3] is 4.62 h. Moreover, the K in series [4] turned out to be 4.16 ×10⁻⁵ /s.

Take `Oc1ccc(CCCCc2ccc(O)c(O)c2)cc1O`: the Drug metabolism entry in series [1] is “metabolite_detected”. Further, in series [11], the Ratio is 3.1. The K was found to be 8.7 ×10⁻⁵ /s in series [12] and 13.1 ×10⁻⁵ /s in series [4]. The half-life at 500 µM in series [3] is 1.47 h. Besides, the remaining at 6 h in [8] came out at 95.5%; in series [10], 8.52%.

With `COc1cc(CC(C)C(C)Cc2ccccc2)ccc1O` (centres undefined), the Drug metabolism result in series [1] is listed as “metabolite_detected”. In addition, in series [3], the half-life at 500 µM was 5.49 h. The K in series [4] came to 3.5 ×10⁻⁵ /s.

`CC1Cc2cc(O)c(O)cc2-c2cc(O)c(O)cc2CC1C` (centres undefined) came in with a K in [5] of 0.47 ×10⁻⁵ /s.
